{"source": "PubChem BioAssay AID1229", "about": "(Sanford-Burnham Center for Chemical Genomics, 2008)", "note": "In all, about 190,000 compounds went through this assay and about 10 (0.005%) were called active. The sample as a whole holds a higher share of actives than the screen did. Unmarked numbers belong to inactive results.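 The calls were made as follows: active = diaphorase activity raised at least twofold by the compound at 20 µM; inactive = activation factor below 2.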"}
{"assay": "compounds boosting diaphorase resazurin reduction – biochemical, uHTS, resorufin fluorescence, counter-screen for diaphorase-coupled primary assays, primary screen (AID 1229)", "conditions": "Diaphorase/resazurin coupled assay, 16 min, at 20 µM, hits give high values, 1 = vehicle wells, 0 = NADH-free wells", "in_short": "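Material: Clostridium kluyveri diaphorase, purified enzyme; Quantity: enzyme 0.07 U/mL final; Medium: HEPES pH 7.4 buffer with MgCl2 and Tween 20; Dosing: single compound dose of 20 µM, 1% DMSO final; Schedule: 16 min reaction at room temperature; Measured by: red resorufin fluorescence at 544/590 nm excitation/emission.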"}
{"smiles": "O=S(=O)(Nc1cc(S(=O)(=O)N2CCOCC2)ccc1N1CCCC1)c1cccs1", "activation factor": 0.9}
{"smiles": "CCOc1ccc(N2C(=O)CN(c3cccc4ccccc34)C2=S)cc1", "activation factor": 1}
{"smiles": "O=C(Nc1ccc(Cl)cn1)c1ccc2c(c1)OCCO2", "activation factor": 1}
{"smiles": "O=C(COC(=O)c1ccc(Cl)nc1)NCc1ccc2c(c1)OCO2", "activation factor": 1}
{"smiles": "CONc1nc2nonc2nc1NOC", "activation factor": 0.9}
{"smiles": "COc1ccc(C)cc1NC(=S)Nc1ccccc1SC", "activation factor": 1}
{"smiles": "Cc1nc([N+](=O)[O-])cn1CC(=O)Nc1ccc2c(c1)OCO2", "activation factor": 0.9}
{"smiles": "CCCN=C1NC(=O)C(CC(=O)NCCc2ccc(OC)c(OC)c2)S1", "note": "(stereo not given)", "activation factor": 0.9}
{"smiles": "CC1CN(S(=O)(=O)c2ccc(C(=O)NN3CCN(C)CC3)cc2)CC(C)O1", "note": "(stereo not given)", "activation factor": 0.9}
{"smiles": "CC(C)(C)NC(=O)C(=O)NCc1ccncc1", "activation factor": 0.9}
{"smiles": "Cc1ccc(N(Cc2cc3ccccc3[nH]c2=O)C(=O)c2cccs2)cc1", "activation factor": 0.9}
{"smiles": "O=C(/C(=C/c1cccc(Cl)c1)c1nc2ccccc2[nH]1)c1ccccc1", "activation factor": 0.9}
{"smiles": "COC(=O)N/N=C/c1ccc(-c2ccc(Cl)c(Cl)c2)o1", "activation factor": 0.9}
{"smiles": "CC(C)=CCCC1(C)C=Cc2c(ccc3c2[nH]c2cc(O)c(C)cc23)O1", "note": "(stereo not given)", "activation factor": 0.8}
{"smiles": "O=C(c1ccc2c(c1)N(Cc1ccc(F)cc1)C(=O)c1ccccc1S2(=O)=O)N1CCN(c2ccccn2)CC1", "activation factor": 0.8}
{"smiles": "Fc1cc(Br)ccc1NC(=S)Nc1cccnc1", "activation factor": 1}
{"smiles": "CCCCn1c(N)c(N2CCOCC2)c(=O)n(CC(=O)NCCc2ccccc2)c1=O", "activation factor": 1}
{"smiles": "Cc1ccc(NC(=S)N(CCCN2CCCC2)Cc2cccn2Cc2ccc(Cl)cc2)cc1", "activation factor": 1}
{"smiles": "COc1ccc(C)cc1Nc1nc(-c2c(C)[nH]c3ccccc23)cs1", "activation factor": 0.9}
{"smiles": "CCn1cc(-c2cc(C(=O)O)on2)c(C)n1", "activation factor": 0.9}
{"smiles": "NC(N)=N/N=C/c1ccc(Cl)c([N+](=O)[O-])c1", "activation factor": 1}
{"smiles": "O=C(NC1CCCC1)C(c1ccc(N2CCOCC2)cc1)N(C(=O)c1ccco1)c1ccccc1F", "note": "(stereo not given)", "activation factor": 0.9}
{"smiles": "C[n+]1ccc(/C=C/c2c[nH]c3ccccc23)cc1", "activation factor": 1}
{"smiles": "COc1ccc(N2CCN(C(=O)/C(C#N)=C/c3ccccc3)CC2)cc1", "activation factor": 1}
{"smiles": "CC(=O)Nc1ccc(S(=O)(=O)Nc2nccc(/C=C/c3ccccc3F)n2)cc1", "activation factor": 0.8}
{"smiles": "O=S(=O)(NC1CC1)c1ccc2c3c(cccc13)CC2", "activation factor": 1}
{"smiles": "CN(Cc1ccc2nsnc2c1)Cc1nc(Cc2cccc(F)c2)no1", "activation factor": 0.8}
{"smiles": "O=C(O)c1cccc(NC(=O)c2cc(-c3cccc(Cl)c3)nc3ccccc23)c1", "activation factor": 0.8}
{"smiles": "Cc1ccc(NC2=C(Cl)C(=O)OC2OC(=O)c2ccccc2C)cc1", "note": "(stereo not given)", "activation factor": 0.9}
{"smiles": "NC1=NN(c2cccc(C(=O)O)c2)C(=O)C1", "activation factor": 0.9}
{"smiles": "COC(=O)CC1=NN(c2ccccc2)C(=O)C1", "activation factor": 1.1}
{"smiles": "COc1cccc(CC2(CO)CCN(Cc3cnc(-c4cccc(C)c4)nc3)CC2)c1", "activation factor": 0.7}
{"smiles": "N/C(=N\\OC(=O)CCc1ccccc1)c1cccnc1", "activation factor": 1}
{"smiles": "CNC(=S)NNC(=O)c1cccn(Cc2ccccc2)c1=O", "activation factor": 1}
{"smiles": "CC(=O)Nc1ccc(S(=O)(=O)Nc2ccc(-c3ccc4nnc(C)n4n3)cc2)cc1", "activation factor": 1.1}
{"smiles": "COc1ccc(/C=C(\\C#N)C(=O)NCCCn2ccnc2)cc1", "activation factor": 1}
{"smiles": "Cc1cc(C)n(-c2nnc(N3CCN(c4ccccc4)CC3)nn2)n1", "activation factor": 0.9}
{"smiles": "COc1ccc(C(=O)O/N=C(\\N)Cc2ccc(Cl)cc2Cl)cc1OC", "activation factor": 1}
{"smiles": "O=C(Nc1ccc2c(c1)OCO2)c1sc2cc(Cl)ccc2c1Cl", "activation factor": 1}
{"smiles": "Cc1ccc(NN=Nc2nc3c([nH]2)c(=O)n(C)c(=O)n3C)cc1", "activation factor": 0.6}
{"smiles": "Nc1[nH]c(=S)nc2nc(-c3ccccc3)c(-c3ccccc3)nc12", "activation factor": 0.8}
{"smiles": "CO/N=C(\\N)c1ccc([N+](=O)[O-])cc1", "activation factor": 0.9}
{"smiles": "CCCNCc1cc(OCC)c(OCC(=O)Nc2ccccc2)cc1Br", "activation factor": 0.9}
{"smiles": "Cc1cc(C)n(Cc2cnc(N3CCOCC3)s2)n1", "activation factor": 1}
{"smiles": "Cc1cc(C(=O)NNC(=S)NC(C)c2ccccc2)cs1", "note": "(stereo not given)", "activation factor": 1}
{"smiles": "COc1ccc(CNC(=O)CN2CCC(n3nnc4cc(F)ccc43)CC2)cc1", "activation factor": 0.8}
{"smiles": "CCN(CC)CCNC(=O)c1sc2ncn(CC(=O)Nc3ccc(C)c(Cl)c3)c(=O)c2c1C", "activation factor": 0.9}
{"smiles": "O=C1c2ccccc2C(=O)N1CCC(O)C[N+](=O)[O-]", "note": "(stereo not given)", "activation factor": 1}
{"smiles": "Cc1ccc(NC(=O)NNC(=O)c2sccc2-n2cccc2)cc1", "activation factor": 1}
{"smiles": "COc1ccc(/C=C/C(=O)c2ccc(NS(=O)(=O)c3ccc(C)cc3)cc2)cc1O", "activation factor": 0.7}
{"smiles": "CCOC(=O)C(NC(=O)CC(C)C)(Nc1sc2c(c1C(N)=O)CCCC2)C(F)(F)F", "note": "(stereo not given)", "activation factor": 0.9}
{"smiles": "Cc1cccc(C(=O)OCC(=O)NCC(C)C)c1O", "activation factor": 0.9}
{"smiles": "Cc1cccc(C)c1NC(=O)CNC(=O)Cc1ccc(Br)cc1", "activation factor": 0.9}
{"smiles": "S=C(Cc1ccc(Cl)cc1)N1CCOCC1", "activation factor": 1}
{"smiles": "CCOc1ccc(C(=O)NC(=S)Nc2ccc(N3CCOCC3)c(Cl)c2)cc1[N+](=O)[O-]", "activation factor": 0.8}
{"smiles": "C/C(=N\\NC(=O)CNC(=O)C(c1ccccc1)c1ccccc1)c1ccc(C)cc1", "activation factor": 0.9}
{"smiles": "CC(C)Oc1c(Br)cc(Br)cc1/C=N/NC(N)=S", "activation factor": 1}
{"smiles": "CC(=O)C1=C(O)C(=O)N(c2cccnc2)C1c1ccc([N+](=O)[O-])cc1", "note": "(stereo not given)", "activation factor": 0.9}
{"smiles": "CC(C)(C)OC(=O)N/N=C/c1cn(-c2ccccc2)nc1-c1cccnc1", "activation factor": 1}
{"smiles": "CC1CCCCC1NC(=O)COC(=O)Cc1ccc(Br)cc1", "note": "(stereo not given)", "activation factor": 0.9}
{"smiles": "Cc1cc(NS(=O)(=O)c2ccc(NC(=O)c3cccc(OC(F)F)c3)cc2)nc(C)n1", "activation factor": 1}
{"smiles": "CCOc1ccc(NS(=O)(=O)c2cc(C)c(C)cc2C)cc1", "activation factor": 0.8}
{"smiles": "CCN(CC(=O)NCCc1ccccc1)S(=O)(=O)c1ccccc1", "activation factor": 1}
{"smiles": "O=C(O)COc1ccc(/C=N/O)cc1Br", "activation factor": 0.9}
{"smiles": "O=C1/C(=C/c2cccs2)CCC1C1CCCC1", "note": "(stereo not given)", "activation factor": 0.9}
{"smiles": "Cc1cc(C)nc(SCC(=O)N(C)C)n1", "activation factor": 1}
{"smiles": "Cc1ccc(C(=O)N/C(=C\\c2cccs2)C(=O)NCCc2ccccn2)cc1C", "activation factor": 0.7}
{"smiles": "O=C1CC(=O)Nc2cc(S(=O)(=O)N3CCN(c4cccc(C(F)(F)F)c4)CC3)ccc2N1", "activation factor": 1}
{"smiles": "Cc1ccc(NC(=O)Nc2ccccc2)c(Br)c1", "activation factor": 0.9}
{"smiles": "COc1ccc(CN2CCN(Cc3cn(C)nc3-c3ccccc3)CC2CCO)c(C)c1C", "note": "(stereo not given)", "activation factor": 1}
{"smiles": "COC(=O)/C(C#N)=C/c1occc1C", "activation factor": 0.9}
{"smiles": "Cc1cc(C)n2nc(SCC(N)=O)nc2n1", "activation factor": 1}
{"smiles": "CCOC(=O)C/C(C)=N\\Nc1ccc([N+](=O)[O-])cc1[N+](=O)[O-]", "activation factor": 0.9}
{"smiles": "CCO[C@H]1OC(C(=O)NCc2ccccc2)=C[C@@H](c2coc3ccccc3c2=O)[C@@H]1CCCO", "activation factor": 0.8}
{"smiles": "Cc1ccnc(NC(=O)CCC(=O)N(CC(=O)NCCc2ccccc2)Cc2cccs2)c1", "activation factor": 1}
{"smiles": "CC(=O)Nc1ccc(-c2csc(NC=C3C(=O)OC(C)(C)OC3=O)n2)cc1", "activation factor": 0.9}
{"smiles": "O=C(NC(=S)Nc1ccc(S(=O)(=O)Nc2ncccn2)cc1)c1cccc(Br)c1", "activation factor": 0.9}
{"smiles": "CCSc1nc(C)c(CCOc2cccc(C)c2)c(=O)[nH]1", "activation factor": 1}
{"smiles": "Cc1cccc(-n2c(Cc3cc(=O)[nH]c(=O)[nH]3)nnc2SCC(=O)Nc2cccc(C(F)(F)F)c2)c1", "activation factor": 1}
{"smiles": "CC(=O)NCCn1c(SCC(=O)Nc2ccc(C)cc2)nc2ccccc2c1=O", "activation factor": 0.9}
{"smiles": "CCCc1nnc(SCC(=O)N2C(C)CCCC2C)n1CC", "note": "(stereo not given)", "activation factor": 0.9}
{"smiles": "COc1ccc(OC)c(S(=O)(=O)NCCC(C)C)c1", "activation factor": 1.1}
{"smiles": "CCOc1ccc(C(C)=O)cc1COC(=O)c1cnc(Cl)c(Cl)c1", "activation factor": 0.8}
{"smiles": "CCOc1ccc(/C=C(/NC(=O)c2ccccc2)C(=O)NCCC(=O)O)cc1", "activation factor": 0.9}
{"smiles": "O=C(/C=C/c1ccc2c(c1)OCO2)NCc1cn2cc(Cl)ccc2n1", "activation factor": 1.1}
{"smiles": "Cc1ccc(NC(=O)OCCNC(=O)c2ccncc2)cc1", "activation factor": 1}
{"smiles": "Cc1cccc(NC(=O)Nc2ccc3c(c2)OCO3)n1", "activation factor": 0.8}
{"smiles": "Cc1cc(F)ccc1S(=O)(=O)Nc1ncnc2scc(-c3ccc(F)cc3)c12", "activation factor": 0.8}
{"smiles": "CCCCC(=O)Nc1ccc(C(=O)Nc2cc(C(F)(F)F)ccc2Cl)cc1", "activation factor": 1}
{"smiles": "O=C(Nc1ccc(F)cc1)N1CCN(c2ccc(F)cc2)CC1", "activation factor": 0.9}
{"smiles": "Cn1c(=O)cc(OCC(=O)N2CCN(c3ccccc3F)CC2)c2ccccc21", "activation factor": 0.9}
{"smiles": "C=CCNCCCCOc1ccccc1", "activation factor": 1.1}
{"smiles": "Cc1ccc(C(=O)OC(C)CN2CCOCC2)cc1", "note": "(stereo not given)", "activation factor": 1}
{"smiles": "COc1ccc(CCNC(=O)CSc2nc3[nH]ncc3c(=O)n2-c2cccc(C(F)(F)F)c2)cc1OC", "activation factor": 0.9}
{"smiles": "Cc1cccc2cc3c(N)c(C(=O)N4CCCc5ccccc54)sc3nc12", "activation factor": 0.8}
{"smiles": "C=C(C)c1cccc(C(C)(C)NC(=O)NC2CCCC2)c1", "activation factor": 0.9}
{"smiles": "COc1ccc([N+](=O)[O-])cc1NC(=O)c1ccc(N(Cc2ccccc2C)S(C)(=O)=O)cc1", "activation factor": 0.9}
{"smiles": "O=C(c1ccc(F)cc1)n1cc(C(=S)N2CCOCC2)c2ccccc21", "activation factor": 1}
{"smiles": "C/C(=N\\NS(=O)(=O)c1ccc(Cl)cc1)c1ccc(NC(=O)c2ccco2)cc1", "activation factor": 0.8}
{"smiles": "N#Cc1c(NC(=O)C2CCCO2)sc2c1CCCCC2", "note": "(stereo not given)", "activation factor": 1}
